One assay deals with Streptococcus pyogenes. In words: Antibacterial activity against erythromycin-resistant Streptococcus pyogenes 1104 expressing ermB ribosomal methylase by broth microdilution method. In kind it is functional. Summed up:
(§1)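 MIC by broth microdilution, following Clinical and Laboratory Standards Institute guidelines for S. pneumoniae and S. pyogenes.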
For orientation: In broth dilution the organism is exposed to a series of concentrations in liquid medium.

Assay [1] deals with Haemophilus influenzae. In words: Antibacterial activity against Haemophilus influenzae ATCC 43095 by broth microdilution method. In kind it is functional. Summed up: (§2)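 MIC by broth microdilution following CLSI guidelines for S. pneumoniae and H. influenzae.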
The subject of assay [2] is Streptococcus pneumoniae. In words: Antibacterial activity against erythromycin-resistant Streptococcus pneumoniae 205 expressing ermB ribosomal methylase by broth microdilution method. The class given is functional. Summed up:
as §1

Assay [3] relates to Streptococcus pneumoniae. In words: Antibacterial activity against Streptococcus pneumoniae 210 expressing mefA efflux pump by broth microdilution method. In kind it is functional. Summed up: as §2
Assay [4] concerns Streptococcus pneumoniae. In words: Antibacterial activity against eryhtromycin-susceptible Streptococcus pneumoniae ATCC 49619 by broth microdilution method. The class given is functional. Summed up: as §1
Assay [5] relates to Streptococcus pneumoniae. In words: Ratio of clarithromycin MIC to compound MIC for eryhtromycin-susceptible Streptococcus pneumoniae ATCC 49619. The class given is functional.
Assay [6] concerns Streptococcus pneumoniae. In words: Antibacterial activity against erythromycin-resistant Streptococcus pneumoniae 1101 expressing ermB ribosomal methylase infected in po dosed CBA/JN mouse assessed as decrease in bacterial count in lungs administered QD 1 day post-inoculation for 2 days measured after 1 day. The class given is functional, organism-based. Summed up:
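Five-week-old male CBA/JN mice were inoculated intranasally with erm(B) S. pneumoniae 1101 at 5.5×10^4 CFU/mouse. Oral dosing once daily started the day after inoculation and continued for 2 days. Lung bacterial counts were taken the day after the last dose. Data are given as mean ± S.E., with Steel's test versus untreated control.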

Assay [7] has as its system Haemophilus influenzae. In words: Ratio of clarithromycin MIC to compound MIC for Haemophilus influenzae ATCC 43095. The class given is functional.
The subject of assay [8] is Haemophilus influenzae. In words: Antibacterial activity against Haemophilus influenzae ATCC 43095 infected in po dosed ICR mouse assessed as decrease in bacterial count in lungs administered QD 1 day post-inoculation for 2 days measured after 1 day. In kind it is functional, organism-based. Summed up:
(§3)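 Four-week-old male ICR mice were inoculated intratracheally with 5.2×10^6 CFU/mouse. Oral dosing began the day after inoculation, once daily for 2 days. Lung bacterial counts were taken the day after the last dose and are given as mean ± S.E. versus untreated control, with Steel's test.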

Assay [9] relates to Haemophilus influenzae. In words: Antibacterial activity against Haemophilus influenzae ATCC 43095 infected in ICR mouse assessed as decrease in bacterial count in lungs at 50 mg/kg, po administered QD 1 day post-inoculation for 2 days measured after 1 day. The class given is functional, organism-based. Also noted: dose 50 mg/kg. Summed up:
as §3

Assay [10] relates to Streptococcus pneumoniae. In words: Antibacterial activity against erythromycin-resistant Streptococcus pneumoniae 1101 expressing ermB ribosomal methylase by broth microdilution method. In kind it is functional. Summed up: as §1

For 5 molecules, MIC, Ratio and Activity results are on record in ChEMBL document CHEMBL2062383, “Synthesis and antibacterial activity of 6-O-(heteroaryl-isoxazolyl)propynyl 2-fluoro ketolides” (2012).

Converted amounts (≈) assume the structure as drawn. The source made the active and inactive calls. The rule behind the calls is not given here.

In the case of `CC[C@H]1OC(=O)[C@H](C)[C@@H](O[C@H]2C[C@@](C)(OC)[C@@H](O)[C@H](C)O2)[C@H](C)[C@@H](O[C@@H]2O[C@H](C)C[C@H](N(C)C)[C@H]2O)[C@](C)(OC)C[C@@H](C)C(=O)[C@H](C)[C@@H](O)[C@]1(C)O` [CLARITHROMYCIN], the MIC against Streptococcus pyogenes is over 128 µg/mL; with Haemophilus influenzae [1] it was 4 µg/mL (≈ 5.35 µM); with Streptococcus pneumoniae [2] it was over 128 µg/mL; against Streptococcus pneumoniae [3], 2 µg/mL (≈ 2.67 µM); against Streptococcus pneumoniae [4] it was 0.03 µg/mL (≈ 0.0401 µM).
As for `CC[C@H]1OC(=O)[C@@](C)(F)C(=O)[C@H](C)[C@@H](O[C@@H]2O[C@H](C)C[C@H](N(C)C)[C@H]2O)[C@](C)(OCC#Cc2cc(-c3cccnn3)no2)C[C@@H](C)C(=O)[C@H](C)[C@H]2NC(=O)O[C@@]21C`, the MIC against Streptococcus pyogenes stood at 1 µg/mL (≈ 1.25 µM); in the assay with Haemophilus influenzae [1] it was 2 µg/mL (≈ 2.5 µM); with Streptococcus pneumoniae [2] it was 0.008 µg/mL (≈ 0.01 µM); with Streptococcus pneumoniae [3] it was 0.03 µg/mL (≈ 0.0375 µM); in the assay on Streptococcus pneumoniae [4] it was 0.008 µg/mL (≈ 0.01 µM); in the assay on Streptococcus pneumoniae [10] it was 0.016 µg/mL (≈ 0.02 µM). Moreover, the Ratio with Streptococcus pneumoniae [5] is 4; with Haemophilus influenzae [7] it was 2. Further, the Activity entry with Streptococcus pneumoniae [6] and in the assay on Haemophilus influenzae [8] was “Dose-dependent effect” throughout. For the same molecule, the result with Haemophilus influenzae [9] was Active.
Turning to `CC[C@H]1OC(=O)[C@H](C)[C@@H](O[C@H]2C[C@@](C)(OC)[C@@H](O)[C@H](C)O2)[C@H](C)[C@@H](O[C@@H]2O[C@H](C)C[C@H](N(C)C)[C@H]2O)[C@](C)(O)C[C@@H](C)CN(C)[C@H](C)[C@@H](O)[C@]1(C)O` [AZITHROMYCIN], the MIC with Streptococcus pyogenes is over 128 µg/mL; with Haemophilus influenzae [1], 0.5 µg/mL (≈ 0.668 µM); in the assay with Streptococcus pneumoniae [2], over 128 µg/mL; against Streptococcus pneumoniae [3] it was 2 µg/mL (≈ 2.67 µM); against Streptococcus pneumoniae [4], 0.06 µg/mL (≈ 0.0801 µM).
On to `CC[C@H]1OC(=O)[C@@](C)(F)C(=O)[C@H](C)[C@@H](O[C@@H]2O[C@H](C)C[C@H](N(C)C)[C@H]2O)[C@](C)(OCC#Cc2cc(-c3cnc(N)nc3)no2)C[C@@H](C)C(=O)[C@H](C)[C@H]2NC(=O)O[C@@]21C`, for which the MIC is 0.06 µg/mL (≈ 0.0736 µM) in the assay on Streptococcus pyogenes; 2 µg/mL (≈ 2.45 µM) against Haemophilus influenzae [1]; 0.008 µg/mL (≈ 0.00982 µM) with Streptococcus pneumoniae [2]; 0.03 µg/mL (≈ 0.0368 µM) against Streptococcus pneumoniae [3]; 0.008 µg/mL (≈ 0.00982 µM) in the assay on Streptococcus pneumoniae [4]; 0.008 µg/mL (≈ 0.00982 µM) against Streptococcus pneumoniae [10]. Further, the Ratio in the assay on Streptococcus pneumoniae [5] is given as 4; in the assay on Haemophilus influenzae [7], 2. The Activity result in the assay with Streptococcus pneumoniae [6] and in the assay on Haemophilus influenzae [8] was “Dose-dependent effect” in each case.
For `CC[C@H]1OC(=O)[C@@](C)(F)C(=O)[C@H](C)[C@@H](O[C@@H]2O[C@H](C)C[C@H](N(C)C)[C@H]2O)[C@](C)(OCC#Cc2cc(-c3ncccn3)no2)C[C@@H](C)C(=O)[C@H](C)[C@H]2NC(=O)O[C@@]21C`, the MIC in the assay on Streptococcus pyogenes was determined as 2 µg/mL (≈ 2.5 µM); in the assay with Haemophilus influenzae [1], 2 µg/mL (≈ 2.5 µM); in the assay with Streptococcus pneumoniae [2], 0.008 µg/mL (≈ 0.01 µM); in the assay with Streptococcus pneumoniae [3], 0.03 µg/mL (≈ 0.0375 µM); in the assay on Streptococcus pneumoniae [4], 0.008 µg/mL (≈ 0.01 µM); against Streptococcus pneumoniae [10] it was 0.016 µg/mL (≈ 0.02 µM). The Ratio in the assay with Streptococcus pneumoniae [5] came out at 4; in the assay with Haemophilus influenzae [7] it was 2. The Activity result with Streptococcus pneumoniae [6] and in the assay with Haemophilus influenzae [8] was “Dose-dependent effect” each time.
